Activity calls are given as the source filed them. The calls are words filed in the database; no cut-off is given here.
Legend:
MCF7 [1] = assay: Induction of Bax gene expression in human MCF7 cells; format: functional, cell-based
Procedure, shortened: (§1)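 Northern blot: 10 mg RNA (so in the source) isolated 18 h after UV (8.5 J m–2) or doxorubicin (125 mg ml–1 as printed) from MCF7 or U2OS cells and p53-knockdown (lentiviral shRNA) counterparts; hybridized with 32P-labeled full-length cDNA probes for Bax, Noxa, Puma; 18S rRNA loading control.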

Thymocyte [2] = assay: Induction of p21 mRNA expression in mouse thymocytes
H1299 = assay: Inhibition of TNFalpha induced NF-kappaB activation in human H1299 cells; format: cell-based
BJ = assay: Induction of p21 mRNA expression in human BJ cells; format: functional, cell-based
Procedure, shortened: (§2)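 Wild-type and p53-deficient cell pairs stimulated with 5-FU ([…] as printed) or gamma irradiation (10 or 15 Gy); p21 mRNA quantified by real-time PCR; means ± s.d., n = 3.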

[3] = molecular target: Cellular tumor antigen p53 (Homo sapiens) (UniProt P04637); assay: Inhibition of p53-mediated apoptosis in human Saos-2 cells harboring p53 expressing lentiviral vector assessed as cell survival at 10 uM after 48 hrs by methylene blue assay; format: cell-based
Sequence of Cellular tumor antigen p53 (Homo sapiens) (P04637 whole entry, looked up): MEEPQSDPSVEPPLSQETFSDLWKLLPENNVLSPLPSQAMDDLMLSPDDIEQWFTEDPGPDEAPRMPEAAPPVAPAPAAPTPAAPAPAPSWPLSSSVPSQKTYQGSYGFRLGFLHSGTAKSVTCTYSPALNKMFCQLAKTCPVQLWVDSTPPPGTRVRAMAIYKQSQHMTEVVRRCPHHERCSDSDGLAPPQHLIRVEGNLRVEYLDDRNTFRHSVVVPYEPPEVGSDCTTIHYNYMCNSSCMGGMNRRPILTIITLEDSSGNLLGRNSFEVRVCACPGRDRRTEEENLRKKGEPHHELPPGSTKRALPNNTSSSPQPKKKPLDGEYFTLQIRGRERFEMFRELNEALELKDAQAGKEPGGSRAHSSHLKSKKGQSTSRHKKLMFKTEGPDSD
Procedure, shortened: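 Saos-2 cells infected with p53-expressing lentivirus; 10 µM test agent added 5 h after infection. Survival assessed 48 h after infection by methylene blue (0.5%) staining of attached cells and optical density read-out. Means ± s.d., n = 3.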

Homo sapiens = organism: Homo sapiens; assay: Induction of p21 mRNA expression in human SK-MEL-29 cells; format: functional, cell-based; procedure, shortened: as §2
Mus musculus = assay: Protection against 9 Gy gamma radiation-induced death in mouse assessed as increase in survival at 40 mg/kg, ip; format: functional; settings: route intraperitoneal
Procedure, shortened: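 Male C57Bl/6J mice, 8–10 weeks old, given a single 40 mg kg–1 intraperitoneal dose 30 min before total-body gamma irradiation (137Cs, 4 Gy min–1) at 8 or 9 Gy. Survival followed. Ten mice per subgroup; three independent repeats.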

Thymocyte [4] = assay: Induction of p21 mRNA expression in gamma-stimulated mouse thymocytes
[5] = molecular target: Cellular tumor antigen p53 (Homo sapiens) (UniProt P04637); assay: Binding affinity to p53 transfected in human […] cells assessed as reduction in p53 bound-Bcl-2 at 15 uM after 48 hrs; format: cell-based; settings: HEK293
Procedure, shortened: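 293T cells cotransfected with Flag-tagged wild-type Bcl-xL or Bcl-2 plus wild-type p53 plasmid; compound 15 mM (so in the source) applied 24 h after transfection; lysates (1 mg protein) immunoprecipitated with anti-Flag M2 gel, bound p53 detected with HRP-conjugated DO-1.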

U2OS = assay: Induction of Noxa gene expression in human U2OS cells; format: functional, cell-based; procedure, shortened: as §1
[6] = molecular target: Cellular tumor antigen p53 (Homo sapiens) (UniProt P04637); assay: Inhibition of p53-dependent transcription of noxa in doxorubicin-induced human U2OS cells; format: cell-based
Procedure, shortened: (§3)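 Northern analysis of U2OS cells, p53 wild-type and shRNA p53-knockdown. Induction by UV 8.5 J m–2 or Dox […]. RNA isolated 18 h after treatment; 10 µg hybridised with 32P-labelled full-length cDNA probes for Bax, Noxa or Puma. 18S rRNA used as loading control.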

Thymocyte [7] = assay: Antiapoptotic activity against dexamethasone-induced apoptosis in mouse thymocyte at 10 uM; format: functional, cell-based
Procedure, shortened: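 Primary thymocytes from 4-week-old p53-null C57Bl/6 mice, short-term culture; dexamethasone 0.5 mM, 24 h, with compound at 10 mM as printed; viability by trypan blue (0.1%) or annexin/PI FACScan; means ± s.d., n = 3.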

[8] = molecular target: Cellular tumor antigen p53 (Homo sapiens) (UniProt P04637); assay: Inhibition of p53 in gamma-stimulated human ConA cells assessed as effect on cell cycle distribution at 10 uM after 24 hrs; format: cell-based
Procedure, shortened: (§4)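 ConA cells given 10 µM test agent, with or without 10 Gy gamma irradiation. Cell-cycle distribution measured 24 h later.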

Thymocyte [9] = assay: Induction of Puma gene expression in gamma-induced mouse thymocytes; format: functional, cell-based
[10] = molecular target: Cellular tumor antigen p53 (Mus musculus) (UniProt P02340); assay: Inhibition of p53-mediated transactivation of p21 in gamma-stimulated mouse ConA cells at 10 uM after 6 hrs
Target sequence in this assay (P02340 whole entry, looked up): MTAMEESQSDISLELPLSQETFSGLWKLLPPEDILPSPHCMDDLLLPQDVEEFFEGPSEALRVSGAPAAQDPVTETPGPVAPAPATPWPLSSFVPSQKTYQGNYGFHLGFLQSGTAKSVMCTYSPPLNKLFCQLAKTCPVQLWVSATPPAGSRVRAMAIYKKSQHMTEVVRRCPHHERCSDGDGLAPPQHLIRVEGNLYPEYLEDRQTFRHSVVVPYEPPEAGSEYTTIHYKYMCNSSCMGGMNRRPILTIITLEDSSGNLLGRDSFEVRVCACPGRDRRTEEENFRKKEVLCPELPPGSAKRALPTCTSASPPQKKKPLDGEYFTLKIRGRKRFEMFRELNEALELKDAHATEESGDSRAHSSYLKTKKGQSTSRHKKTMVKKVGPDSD

[11] = molecular target: Cellular tumor antigen p53 (Mus musculus) (UniProt P02340); assay: Inhibition of p53-dependent transcription of puma in gamma-stimulated mouse thymocyte
Target sequence in this assay (P02340 whole entry): as the sequence (P02340 whole entry, looked up) above

[12] = molecular target: Cellular tumor antigen p53 (Homo sapiens) (UniProt P04637); assay: Inhibition of p53-dependent transcription of bax in UV-stimulated human […] cells; format: cell-based
Procedure, shortened: (§5)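 Northern analysis of MCF7 cells, p53 wild-type and shRNA p53-knockdown. Induction by UV 8.5 J m–2 or Dox […]. RNA isolated 18 h after treatment; 10 µg hybridised with 32P-labelled full-length cDNA probes for Bax, Noxa or Puma. 18S rRNA used as loading control.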

MCF7 [13] = assay: Induction of Noxa gene expression in human MCF7 cells; format: functional, cell-based; procedure, shortened: as §1
[14] = molecular target: Cellular tumor antigen p53 (Homo sapiens) (UniProt P04637); assay: Inhibition of p53-dependent transcription of puma in UV-induced human MCF7 cells; format: cell-based; procedure, shortened: as §5
[15] = Antiapoptotic activity against gamma irradiation-induced apoptosis in mouse thymocyte assessed as cytosolic Cyt c concentration at 20 uM; format: functional, cell-based
Procedure, shortened: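 Thymocytes (20 × 10^6) from 5-week-old C57Bl/6J mice irradiated with 10 Gy gamma, with or without compound ([…] as printed); cytosolic fractions isolated 5 h after irradiation and probed for cytochrome c by western blot.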

[16] = molecular target: Cellular tumor antigen p53 (Mus musculus) (UniProt P02340); assay: Binding affinity to p53 in gamma irradiated mouse thymocyte assessed as cytosolic caspase 8 concentration at 10 uM after 2 hrs
Target sequence in this assay (P02340 whole entry): as the sequence (P02340 whole entry, looked up) above

[17] = molecular target: Cellular tumor antigen p53 (Homo sapiens) (UniProt P04637); assay: Inhibition of p53-dependent transcription of bax in doxorubicin-induced human U2OS cells; format: cell-based; procedure, shortened: as §3
Thymocyte [18] = assay: Induction of Puma gene expression in mouse thymocytes; format: functional, cell-based
[19] = molecular target: Cellular tumor antigen p53 (Homo sapiens) (UniProt P04637); assay: Inhibition of p53-mediated transactivation of promoter hDM2 in human H1299 cells at 10 uM after 48 hrs by lacZ reporter assay; format: cell-based
[20] = molecular target: Cellular tumor antigen p53 (Homo sapiens) (UniProt P04637); assay: Binding affinity to p53 assessed as reduction in mitochondrial-bound p53 level at 50 uM
Procedure, shortened: (§6)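 Cell-free reconstitution: freshly isolated HeLa or Saos-2 mitochondria (40 mg as printed) incubated 1 h at 37 °C with purified baculoviral human wild-type p53 (60 ng) plus compound in MS buffer with CaCl2; mitochondria pelleted, washed three times, p53 cosedimentation by western blot, mt-Hsp75 loading control.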

[21] = molecular target: Cellular tumor antigen p53 (Homo sapiens) (UniProt P04637); assay: Inhibition of p53 in human ConA cells assessed as effect on cell cycle distribution at 10 uM after 24 hrs; format: cell-based; procedure, shortened: as §4
WI-38 [22] = assay: Antiapoptotic activity against Fas-induced apoptosis in human WI38 cells assessed as cell survival at 0.1 uM to 10 uM after 24 hrs by methylene blue assay in presence of 1 ug/ml cycloheximidine; format: functional, cell-based
WI-38 [23] = assay: Antiapoptotic activity against TNF-alpha induced apoptosis in human WI38 cells assessed as cell survival at 0.1 uM to 10 uM after 24 hrs by methylene blue assay in presence of 0.5 ug/ml cycloheximidine; format: functional, cell-based
[24] = molecular target: Cellular tumor antigen p53 (Homo sapiens) (UniProt P04637); assay: Inhibition of p53-dependent transcription of puma in human MCF7 cells; format: cell-based; procedure, shortened: as §5
[25] = molecular target: Cellular tumor antigen p53 (Homo sapiens) (UniProt P04637); assay: Inhibition of p53-mediated transactivation of p21 in gamma-stimulated human BJ cells at 10 uM after 6 hrs; format: cell-based
[26] = molecular target: Cellular tumor antigen p53 (Homo sapiens) (UniProt P04637); assay: Binding affinity to p53 assessed as reduction in mitochondrial-bound p53 level at 10 uM; procedure, shortened: as §6

Compound: NS(=O)(=O)C#Cc1ccccc1
- Activity (MCF7 [1]): inactive
- Activity (Thymocyte [2]): inactive
- inhibition (H1299): inactive
- Activity (BJ): inactive
- inhibition [3]: Active
- Activity (Homo sapiens): inactive
- Activity (Mus musculus): 50%
- Activity (Thymocyte [4]): inactive
- Activity [5]: Active
- Activity (U2OS): inactive
- inhibition [6]: inactive
- Activity (Thymocyte [7]): inactive
- inhibition [8]: inactive
- Activity (Thymocyte [9]): inactive
- inhibition [10]: inactive
- inhibition [11]: inactive
- inhibition [12]: inactive
- Activity (MCF7 [13]): inactive
- inhibition [14]: inactive
- Activity [15]: Active
- Activity [16]: inactive
- inhibition [17]: inactive
- Activity (Thymocyte [18]): inactive
- inhibition [19]: inactive
- Activity [20]: Active
- inhibition [21]: inactive
- Activity (WI-38 [22]): inactive
- Activity (WI-38 [23]): inactive
- inhibition [24]: inactive
- inhibition [25]: inactive
- Activity [26]: Active

— ChEMBL document CHEMBL1240314, “Small-molecule inhibitor of p53 binding to mitochondria protects mice from gamma radiation” (2006)
